# Assay outcomes as filed in PubChem BioAssay.
# The list is not random: actives were taken first. Their share in the collection is about 2.9%.
# KLK7 zymogen act: activates the human kallikrein-7 zymogen. P49862. purified proKLK7, EDANS-DABCYL substrate fluorescence; 100% is mature enzyme control, 0% vehicle. activation, % at 7 µM. hit rate 0.9% among 370,000;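 active means activation above the mean of all tested compounds plus 3 SD, computed per campaign excluding outliers beyond control limits, cut at about 13% in these data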
# Target sequence (P49862 whole entry, looked up): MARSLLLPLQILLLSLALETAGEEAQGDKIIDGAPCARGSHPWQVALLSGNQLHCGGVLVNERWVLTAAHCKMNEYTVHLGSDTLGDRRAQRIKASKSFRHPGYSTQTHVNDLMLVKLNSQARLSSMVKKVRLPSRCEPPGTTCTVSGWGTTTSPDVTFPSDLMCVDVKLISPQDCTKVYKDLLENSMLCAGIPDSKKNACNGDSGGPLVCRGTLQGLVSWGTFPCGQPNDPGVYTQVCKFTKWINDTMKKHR
# Runt-SMMHC FRET: Runt domain-CBFb-SMMHC interaction inhibition; hit rate 0.74% among 220,000; inhibition, % at 20 µM; Q01196+Q13951; Cerulean-Runt/Venus-CBFb-SMMHC FRET ratio 530/480, 1 h;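 active means mean inhibition across duplicate retests at 20 µM reaching about 50%, limit read from the data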;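 further: 0% = DMSO wells and 100% = wells with excess untagged CBFb-SMMHC; inhibitors lower the FRET ratio by blocking Runt binding to CBFb-SMMHC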
# Runt-CBFb FRET: inhibitors of human RUNX1 Runt domain binding to CBFb; inhibition, % at 20 µM; Cerulean-Runt/Venus-CBFb FRET ratio 530/480, 1 h; hit rate 0.46% among 220,000; Q01196+Q13951; AID 1496;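 active means inhibition over about 50% at 20 µM in the single-dose screen, limit read from the data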;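 further: 0% = DMSO wells and 100% = excess unlabeled CBFb competitor control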
#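 Measured by: fluorescence energy transfer, 422 nm excitation, 530/480 nm emission; test system: Cerulean-tagged RUNX1 Runt domain (FRET donor) fusion protein; buffer or medium: Tris pH 7.5 buffer with BSA; compound: one dose, 20 µM compound, 1% DMSO; times: two 1 h room-temperature incubations shielded from light; benchmarks: unlabeled CBFb 5 µM, positive control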
# AI-2 QS modul: modulates the Vibrio harveyi AI-2 quorum sensing system; Vibrio harveyi JMH597 AI-2 luminescence/OD600 ratio, 9 h; hits give low values; strain lacks LuxN and CqsS sensors; 0 = neutral-control median; activity change, % at 7.5 µM; hit rate 0.4% among 300,000; AID 2094; in the data active means activity change below about -75%, passing the limit was not always enough;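 further: luminescence divided by OD600 gain over 9 h not by final OD600 alone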
# Wee1 degr inh: inhibitors of human Wee1 degradation | P30291 | HeLa Luc-Wee1K328M stability, luciferase luminescence; 100% = proteasome inhibitor MG132 effect | reporter increase, % at 5 µM | hit rate 1.2% among 220,000 | AID 1321;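 active means activation above the mean of all tested compounds plus 3 SD, set per screening run, cut at about 8.8% in these data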;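 further: cells exposed to compound for 20 h before luminescence read; 0% = DMSO alone and 100% = MG132 at 30 µM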
# RanGTP-Impb inh: inhibitors of RanGTP-importin-beta interaction, primary screen, biochemical, FRET, CFP-Ran, YFP-importin-beta, homogeneous; hit rate 1.1% among 300,000; cell-free CFP-Ran/YFP-importin-beta FRET ratio; inhibition, % (concentration not given with the values);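 active means more than half of the replicate wells show a fall in the fluorescence ratio signal beyond about 16%, limit read from the data, passing the limit was not always enough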;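 further: 0% = DMSO wells and 100% = Ran loaded with GDP instead of GTP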
# proKLK7 act conf: proKLK7 activation, confirmation | shares compounds with KLK7 zymogen act | purified proKLK7, EDANS-DABCYL substrate fluorescence; scaled: vehicle 0, mature enzyme 100 | activation, % at 7 µM | hit rate 68% among 3,200 | AID 686949;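 active means activation, as change over the incubation, above the mean of all tested compounds plus 3 SD, cut at about 13% in these data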
# EDANS-DABCYL int: fluorescence interference counter-screen for KLK7 activators | shares compounds with KLK7 zymogen act | EDANS-DABCYL substrate fluorescence interference, no enzyme, 4 h; solvent 0%, active enzyme control 100% | activation, % at 7 µM | hit rate 80% among 3,200 | AID 686952;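 active means activation above the all-compound mean plus 3 SD, ignoring values outside control-based bounds, cut at about 4.8% in these data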;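 further: value is the 4 h activation minus the activation read at time zero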
# EDANS interf: counter-screen for kallikrein-7 activators: EDANS-DABCYL interference, dose response; shares compounds with KLK7 zymogen act; EDANS-DABCYL peptide fluorescence interference, no enzyme; EC50, µM; hit rate 20% among 250; AID 720493;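 active means compounds that raise the fluorescence signal in this interference counterscreen, with EC50 at or below 10 µM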;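 further: intact quenched peptide substrate alone read at 355 nm excitation and 520 nm emission; signal is fluorescence gain from T0 to T4 after four hours at room temperature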
# Active calls of the source: *; i = inactive; ? = inconclusive; / = not tested or not shown.
SMILES,KLK7 zymogen act,Runt-SMMHC FRET,Runt-CBFb FRET,AI-2 QS modul,Wee1 degr inh,RanGTP-Impb inh,proKLK7 act conf,EDANS-DABCYL int,others
COc1ccc(C2C=C(c3ccc(Br)cc3)Nc3nc(N4C(=O)CCC4=O)nn32)cc1 (configuration not stated),29*,-109,-152,13,-1,-53,-81,-73,
Nc1cc(Nc2ccccc2)c2nonc2c1[N+](=O)[O-],13*,/,/,40,/,-11,-1,0,
Cc1ccc(S(=O)(=O)N2C[C@H]3N(C(=O)OC(C)C)N(C(=O)OC(C)C)C[C@H](OC(=O)Nc4cccs4)[C@@]3(O)C2)cc1,1,/,/,/,/,/,/,/,
CC1=C(C(=O)OCC2CCCO2)C(c2ccncc2)C2=C(CC(C)(C)CC2=O)N1 (configuration not stated),13*,86*,42,9,-1,?,21*,29*,
Cc1ccc(-c2cnc3cccnn23)cc1F,23*,/,/,/,/,/,5,7.6*,
NC(=O)c1cccc(-c2cnc3c(Nc4cccc(OC(F)(F)C(F)F)c4)nccn23)c1,0,/,/,/,/,/,/,/,
Cc1ccc(-c2cc(C(=O)NN3CCOCC3)c3cc(Br)ccc3n2)o1,52*,21,26,7,1,-2,-185,-137,
CC(=O)c1ccc(NC(=O)C2=CC(c3cccs3)=NS(=O)(=O)N2C)cc1,0,/,/,19,/,-1,/,/,
CC1(C)CC(=O)c2cc(OCC(=O)N3CCCCCC3)ccc2O1,26*,2,0,8,2,4,68*,75*,
COCCCn1c(C(=O)NCCN2CCOCC2)cc2c(=O)n3cccc(C)c3nc21,15*,/,/,3,/,2,38*,28*,EDANS interf=>70
O=C(Nc1cccc(O)c1)c1cc2nc(-c3ccccc3)cc(-c3ccccc3)n2n1,96*,-9,-3,2,1,1,-63,-116,
COCCn1c(C)cc(/C=C(\C#N)C(=O)OCC(=O)Nc2ccc(S(N)(=O)=O)cc2)c1C,14*,/,/,/,/,/,1,0,
COc1cc(/C=C2/NC(=O)N(CC(=O)Nc3cccc(C)c3)C2=O)ccc1OCC(N)=O,146*,-3,4,14,3,-2,50*,54*,
O=C(CCN1C(=O)c2ccc([N+](=O)[O-])cc2C1=O)Nc1ccc(O)cc1C(=O)O,-2,-5,0,24,3,-1,/,/,
COc1ccccc1NC(=O)CCSc1nc(C)cs1,0,/,/,1,/,4,/,/,
Cc1ccc(S(=O)(=O)N2C[C@H]3C(=O)C[C@@H](c4ccccc4)N(S(C)(=O)=O)[C@H]3C[C@H]2c2ccccc2)cc1,-1,/,/,/,/,/,/,/,
C=C1[C@@H](OC(C)=O)C=C[C@@]2(C)C=CC(=O)[C@@](C)(OC(C)=O)[C@@H]2[C@@H](OC(C)=O)[C@]2(O)[C@@H](C)C(=O)O[C@H]2[C@H]1Cl,0,/,/,/,/,/,/,/,
CCn1c(SCc2cc(=O)[nH]c3ccccc23)nnc1C1CC1,1,4,2,27,5,2,/,/,
COC(=O)[C@@]1(C(C)C)N=C(c2cc(OC)c(OC)c(OC)c2)[C@]2(O1)C(=O)N(C)c1ccccc12,0,/,/,/,/,/,/,/,
COc1cccc2c1Oc1ncccc1N(C(=O)CCC(=O)NCc1ccccc1F)C2,0,/,/,7,/,1,/,/,
CN1C(=O)c2cc(NS(=O)(=O)c3ccc(F)cc3)ccc2OC[C@H]2O[C@@H](CC(=O)NCC(F)(F)F)CC[C@@H]21,0,/,/,/,/,/,/,/,
Nc1[nH]c(C(=O)c2ccccc2)c(-c2ccccc2Br)c1C(=O)c1cccs1,0,/,/,/,/,/,/,/,
Cc1cc2c(cc1C)C(=O)C(Br)=C(N)C2=O,1,/,/,/,/,/,/,/,
COc1ccc(OC)c(/C=C/C(=O)N(C)CC(=O)Nc2cc(C)ccc2C)c1,21*,-1,-6,13,-1,3,1,8.4*,
COCCCNc1oc(/C=C/c2ccccc2)nc1C#N,44*,/,/,4,/,-1,57*,61*,
SMILES,KLK7 zymogen act,Runt-SMMHC FRET,Runt-CBFb FRET,AI-2 QS modul,Wee1 degr inh,RanGTP-Impb inh,proKLK7 act conf,EDANS-DABCYL int,others
Cc1ccc(NC(=O)COc2coc(CN3CCc4ccccc43)cc2=O)c(C)c1,0,/,/,15,/,1,/,/,
OC(c1ccccc1)(c1ccccc1)C1CCN(CCCNc2cccc(OC(F)(F)F)c2)CC1,0,/,/,/,/,/,/,/,
CCOCCn1cnc2sc(C(=O)Nc3nc(C)c(C(=O)OCC)s3)c(C)c2c1=O,/,-6,0,14,-1,/,/,/,
CCCCc1cc(=O)oc2cc(OCC(=O)N3CCOCC3)ccc12,0,/,/,24,/,0,/,/,
O=C(COC(=O)c1ccccc1NCCO)Nc1cc(C(F)(F)F)ccc1N1CCOCC1,-3,/,/,28,/,-2,/,/,
Nc1ccc2cc3[nH]c4cc(N)ccc4c3nc2c1,86*,/,/,/,/,/,75*,75*,
Brc1ccc(CN2CCCc3nc(-c4ccccc4)ccc32)cc1,-9,/,/,/,/,/,/,/,
Nc1c(-c2ccc(F)cc2)nc2ncccn12,8,/,/,/,/,/,/,/,
COC(=O)CSc1ccc2c(N)c(C(=O)OC)sc2c1,45*,4,1,6,-1,3,27*,29*,
Cc1cccc(C(=O)N=c2c(C#N)cc3c(=O)n4cccc(C)c4nc3n2Cc2ccco2)c1,27*,/,95*,16,2,112*,16*,1,EDANS interf=i
CSc1ccc(Cn2c(C)c(C(=O)NCc3ccc4c(c3)OCO4)sc2=O)cc1,0,/,/,/,/,/,/,/,
CN(C)Cc1c(C(C)(C)O)[nH]c2ccccc12,0,/,/,/,/,/,/,/,
COC(=O)[C@]12C[C@H](CC(=O)NCCC(C)C)C(=O)N(Cc3ccc4c(c3)OCO4)C1=C[C@H](COCc1ccccc1)O[C@@H]2C,-1,/,/,/,/,/,/,/,
Cc1cc(C)cc(Oc2coc3cc(OC(=O)c4cccs4)ccc3c2=O)c1,14*,1,/,24,-3,-7,24*,17*,EDANS interf=>69
COC(=O)C[C@H]1CC[C@@H]2[C@@H](COc3ccc(NC(=O)Nc4cccc(C)c4)cc3C(=O)N2C)O1,0,/,/,/,/,/,/,/,
CCN(Cc1ccccc1)C(=O)Cn1c(=O)n(CC(=O)N2CCCCC2)c(=O)c2sccc21,0,/,/,29,/,0,/,/,
